Measured values pooled from the literature.
Lines come from different studies, so protocols differ.
Target: Serine/threonine-protein kinase tousled-like 1 (TLK1, Homo sapiens, UniProt Q9UKI8)
Sequence (Q9UKI8 1-766, as in one of the studies): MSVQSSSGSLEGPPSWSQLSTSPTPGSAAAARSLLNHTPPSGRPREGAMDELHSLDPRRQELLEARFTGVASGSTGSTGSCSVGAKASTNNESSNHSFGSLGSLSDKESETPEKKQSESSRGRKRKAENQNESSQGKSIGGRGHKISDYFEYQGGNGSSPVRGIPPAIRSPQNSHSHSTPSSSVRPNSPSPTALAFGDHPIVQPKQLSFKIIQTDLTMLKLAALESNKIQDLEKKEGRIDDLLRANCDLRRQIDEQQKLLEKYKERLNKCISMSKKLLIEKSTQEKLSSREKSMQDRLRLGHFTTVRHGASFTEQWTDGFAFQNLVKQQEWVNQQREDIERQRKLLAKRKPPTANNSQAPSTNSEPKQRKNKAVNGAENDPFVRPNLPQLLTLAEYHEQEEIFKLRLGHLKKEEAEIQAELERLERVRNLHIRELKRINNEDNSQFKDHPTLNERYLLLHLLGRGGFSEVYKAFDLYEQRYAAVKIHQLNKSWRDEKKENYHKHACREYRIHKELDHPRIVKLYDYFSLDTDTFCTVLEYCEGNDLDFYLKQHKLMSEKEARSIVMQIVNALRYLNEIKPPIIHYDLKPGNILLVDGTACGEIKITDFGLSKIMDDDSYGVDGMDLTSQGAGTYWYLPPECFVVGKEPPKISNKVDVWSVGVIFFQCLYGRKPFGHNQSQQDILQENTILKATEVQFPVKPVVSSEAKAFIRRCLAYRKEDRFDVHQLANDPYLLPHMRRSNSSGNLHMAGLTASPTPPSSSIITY

| SMILES | test | setting | remaining binding [%] |
| --- | --- | --- | --- |
| COc1cnc(Nc2cccc(S(N)(=O)=O)c2)nc1N1CCN(c2ccccc2)CC1 | binding, competition with immobilised ligand | 1 µM | 80 |
| C[C@@H](c1ccc(-n2cnc3c(N)ncnc32)cc1)N1CCc2nn(C)c(Cc3ccccc3)c2C1=O | binding, competition with immobilised ligand | 0.1 µM | 81 |
| Cc1c[nH]c2nccc(Oc3c(F)cc(Nc4cc(Cl)nc(N)n4)cc3F)c12 | cell-free assay, competition with immobilised ligand | 0.1 µM | 100 |
| CCN1CCN(Cc2ccc(C(=O)Nc3ccc(C)c(Oc4ccc5c(c4)CC(=O)N5)c3)cc2C(F)(F)F)CC1 | binding, competition with immobilised ligand | 1 µM | 88 |
| O=S(=O)(NC1CCC(c2cc(F)ccc2F)(S(=O)(=O)c2ccc(Cl)cc2)CC1)C(F)(F)F (centres unmarked) | cell-free assay, competition with immobilised ligand | 1 µM | 100 |
| COc1ccnn2ncc(-c3ccnc(N(C)C)n3)c12 | binding | 1 µM | 100 |
| O=C(c1ccc(Nc2nccc(-c3cc4ccccc4s3)n2)cc1)N1CCC(N2CCCC2)CC1 | binding, competition with immobilised ligand | 1 µM | 12 |
| O=C(Nc1c[nH]nc1C(=O)NC1CCNCC1)c1cc(F)cc(F)c1 | binding, competition with immobilised ligand | 1 µM | 100 |
| O=C(NCCCN1CCOCC1)c1ccc(Nc2ncc(Cl)c(-c3ccc(Cl)s3)n2)cc1 | binding, competition with immobilised ligand | 1 µM | 75 |
| C[C@@H]1CCN(c2nccc(-c3cnn4ncccc34)n2)C1 | binding | 1 µM | 79 |
| CC(=O)Nc1c(C(C)=O)c(=O)n(C)c2nc(-c3ccc(Cl)cc3Cl)c(-c3ccc(Cl)cc3)cc12 | cell-free assay, competition with immobilised ligand | 1 µM | 100 |
| COc1ncc2cc3ccccc3nc2c1C#N | cell-free assay, competition with immobilised ligand | 5 µM | 86 |
| CCc1ccccc1C(=O)Nc1n[nH]c2c(C)c(F)c(C3C(C#N)=C(C)N(C)C(C)=C3C#N)cc12 | cell-free assay, competition with immobilised ligand | 1 µM | 100 |
| COc1cnc(Nc2cccc(S(N)(=O)=O)c2)nc1N1CCN(c2ccccc2)C(=O)C1 | binding, competition with immobilised ligand | 1 µM | 97 |
| Cc1cnn2ncc(-c3ccnc(N(C)C)n3)c2c1 | binding | 1 µM | 75 |
| O=C(NC[C@@H]1[C@H]2CN(C(=O)OCc3cc(C(F)(F)F)cc(C(F)(F)F)c3)C[C@@H]12)c1ccc2[nH]nnc2c1 | cell-free assay, competition with immobilised ligand | 1 µM | 68 |
| N[C@@H]1CCN(c2nccc(-c3cnn4ncccc34)n2)C1 | binding | 1 µM | 39 |
| O=C(c1ccc(Nc2ncc(Cl)c(-c3ccc(Cl)s3)n2)cc1)N1CCC(N2CCCC2)CC1 | binding, competition with immobilised ligand | 1 µM | 32 |
| F[C@@H]1CCN(c2nccc(-c3cnn4ncccc34)n2)C1 | binding | 1 µM | 100 |
| Cc1nccc(COC(=O)N2C[C@@H]3[C@@H](CNC(=O)c4ccc5[nH]nnc5c4)[C@@H]3C2)n1 | cell-free assay, competition with immobilised ligand | 1 µM | 87 |
